ChEMBL document CHEMBL1255347, “Multiclonal outbreak of Klebsiella pneumoniae producing extended-spectrum beta-lactamase CTX-M-2 and novel variant CTX-M-59 in a neonatal intensive care unit in Brazil” (2008)
Converted amounts (≈) assume the structure as drawn.

Legend:
Klebsiella pneumoniae [1] = assay: Antimicrobial activity against CTX-M-2 producing Klebsiella pneumoniae with PFGE pulsotype A by Etest; format: functional
Method in brief: (§1)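 Clinical K. pneumoniae isolates from a neonatal ICU outbreak near São Paulo were typed by XbaI PFGE using Tenover criteria. Cultures were grown in LB broth at 37°C. Etest MICs followed the manufacturer's instructions, with cefotaxime and ceftazidime each tested with and without clavulanic acid.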

Klebsiella pneumoniae [2] = assay: Antimicrobial activity against CTX-M-2 producing Klebsiella pneumoniae with PFGE pulsotype B by Etest; format: functional; method in brief: as §1
Klebsiella pneumoniae [3] = assay: Antimicrobial activity against CTX-M-59 producing Klebsiella pneumoniae with PFGE pulsotype C by Etest; format: functional
Klebsiella pneumoniae [4] = assay: Antimicrobial activity against SHV-5 producing Klebsiella pneumoniae with PFGE pulsotype D by Etest; format: functional; method in brief: as §1
Klebsiella pneumoniae [5] = assay: Antimicrobial activity against CTX-M-59 producing Klebsiella pneumoniae with PFGE pulsotype E by Etest; format: functional
Klebsiella pneumoniae [6] = assay: Antimicrobial activity against CTX-M-59 producing Klebsiella pneumoniae with PFGE pulsotype G by Etest; format: functional; method in brief: as §1
Klebsiella pneumoniae [7] = assay: Antimicrobial activity against CTX-M-2 producing Klebsiella pneumoniae with PFGE pulsotype H by Etest; format: functional; method in brief: as §1
Klebsiella pneumoniae [8] = assay: Antimicrobial activity against CTX-M-2 producing Klebsiella pneumoniae with PFGE pulsotype I by Etest; format: functional
Klebsiella pneumoniae [9] = assay: Antimicrobial activity against CTX-M-2 producing Klebsiella pneumoniae with PFGE pulsotype J by Etest; format: functional
Klebsiella pneumoniae [10] = assay: Antimicrobial activity against CTX-M-2 producing Klebsiella pneumoniae with PFGE pulsotype F by Etest; format: functional
Escherichia coli [11] = assay: Antimicrobial activity against Escherichia coli str. K-12 substr. DH10B harboring plasmid CTX-M-2; format: functional; conditions: K-12 DH10B
Method in brief: (§2)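 blaCTX-M PCR products were cut with XbaI/BamHI and cloned into pBC-SK(−), then electroporated into E. coli DH10B. Transformants were selected on LB agar with ampicillin 50 μg/ml and chloramphenicol 30 μg/ml, and sequences were confirmed. These clones were used for β-lactam MICs, with and without clavulanic acid.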

Escherichia coli [12] = assay: Antimicrobial activity against Escherichia coli str. K-12 substr. DH10B harboring plasmid CTX-M-2 in presence of clavulanic acid; format: functional; conditions: K-12 DH10B; method in brief: as §2
Escherichia coli [13] = assay: Antimicrobial activity against Escherichia coli str. K-12 substr. DH10B harboring plasmid CTX-M-59; format: functional; conditions: K-12 DH10B; method in brief: as §2
Escherichia coli [14] = assay: Antimicrobial activity against Escherichia coli str. K-12 substr. DH10B harboring plasmid CTX-M-59 in presence of clavulanic acid; format: functional; conditions: K-12 DH10B; method in brief: as §2
Klebsiella pneumoniae [15] = assay: Antimicrobial activity against CTX-M-2 and TEM-1 producing Klebsiella pneumoniae transconjugants/transformants with PFGE pulsotype A by Etest; format: functional
Method in brief: (§3)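 The recipient was E. coli XL1-Blue Rifr NAr. Plasmids moved by broth mating, with transconjugants selected on LB agar containing ampicillin, rifampin and nalidixic acid, each at 50 μg/ml. Where mating failed, alkaline-lysis plasmid extracts were electroporated and selected on ampicillin 50 μg/ml. β-lactam MICs were read by Etest, with and without clavulanic acid.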

Klebsiella pneumoniae [16] = assay: Antimicrobial activity against CTX-M-2 and TEM-1 producing Klebsiella pneumoniae transconjugants/transformants with PFGE pulsotype B by Etest; format: functional; method in brief: as §3
Klebsiella pneumoniae [17] = assay: Antimicrobial activity against CTX-M-59 and TEM-1 producing Klebsiella pneumoniae transconjugants/transformants with PFGE pulsotype C by Etest; format: functional; method in brief: as §3
Klebsiella pneumoniae [18] = assay: Antimicrobial activity against SHV-5 producing Klebsiella pneumoniae transconjugants/transformants with PFGE pulsotype D by Etest; format: functional; method in brief: as §3
Klebsiella pneumoniae [19] = assay: Antimicrobial activity against CTX-M-59 and TEM-1 producing Klebsiella pneumoniae transconjugants/transformants with PFGE pulsotype E by Etest; format: functional; method in brief: as §3
Klebsiella pneumoniae [20] = assay: Antimicrobial activity against CTX-M-2 and TEM-1 producing Klebsiella pneumoniae transconjugants/transformants with PFGE pulsotype F by Etest; format: functional; method in brief: as §3
Klebsiella pneumoniae [21] = assay: Antimicrobial activity against CTX-M-59 and TEM-1 producing Klebsiella pneumoniae transconjugants/transformants with PFGE pulsotype G by Etest; format: functional; method in brief: as §3
Klebsiella pneumoniae [22] = assay: Antimicrobial activity against CTX-M-2 and TEM-1 producing Klebsiella pneumoniae transconjugants/transformants with PFGE pulsotype H by Etest; format: functional; method in brief: as §3
Klebsiella pneumoniae [23] = assay: Antimicrobial activity against CTX-M-2 and TEM-1 producing Klebsiella pneumoniae transconjugants/transformants with PFGE pulsotype I by Etest; format: functional; method in brief: as §3
Klebsiella pneumoniae [24] = assay: Antimicrobial activity against CTX-M-2 and TEM-1 producing Klebsiella pneumoniae transconjugants/transformants with PFGE pulsotype J by Etest; format: functional; method in brief: as §3
Klebsiella pneumoniae [25] = assay: Antimicrobial activity against CTX-M-2 and TEM-1 producing Klebsiella pneumoniae transconjugants/transformants with PFGE pulsotype B by Etest in presence of clavulanic acid; format: functional; method in brief: as §3
Klebsiella pneumoniae [26] = assay: Antimicrobial activity against CTX-M-59 and TEM-1 producing Klebsiella pneumoniae transconjugants/transformants with PFGE pulsotype C by Etest in presence of clavulanic acid; format: functional; method in brief: as §3
Klebsiella pneumoniae [27] = assay: Antimicrobial activity against SHV-5 producing Klebsiella pneumoniae transconjugants/transformants with PFGE pulsotype D by Etest in presence of clavulanic acid; format: functional; method in brief: as §3
Klebsiella pneumoniae [28] = assay: Antimicrobial activity against CTX-M-59 and TEM-1 producing Klebsiella pneumoniae transconjugants/transformants with PFGE pulsotype E by Etest in presence of clavulanic acid; format: functional; method in brief: as §3
Klebsiella pneumoniae [29] = assay: Antimicrobial activity against CTX-M-2 and TEM-1 producing Klebsiella pneumoniae transconjugants/transformants with PFGE pulsotype F by Etest in presence of clavulanic acid; format: functional; method in brief: as §3
Klebsiella pneumoniae [30] = assay: Antimicrobial activity against CTX-M-59 and TEM-1 producing Klebsiella pneumoniae transconjugants/transformants with PFGE pulsotype G by Etest in presence of clavulanic acid; format: functional; method in brief: as §3
Klebsiella pneumoniae [31] = assay: Antimicrobial activity against CTX-M-2 and TEM-1 producing Klebsiella pneumoniae transconjugants/transformants with PFGE pulsotype H by Etest in presence of clavulanic acid; format: functional
Klebsiella pneumoniae [32] = assay: Antimicrobial activity against CTX-M-2 and TEM-1 producing Klebsiella pneumoniae transconjugants/transformants with PFGE pulsotype I by Etest in presence of clavulanic acid; format: functional; method in brief: as §3
Klebsiella pneumoniae [33] = assay: Antimicrobial activity against CTX-M-2 and TEM-1 producing Klebsiella pneumoniae transconjugants/transformants with PFGE pulsotype J by Etest in presence of clavulanic acid; format: functional; method in brief: as §3
Klebsiella pneumoniae [34] = assay: Antimicrobial activity against CTX-M-2 producing Klebsiella pneumoniae with PFGE pulsotype A by Etest in presence of clavulanic acid; format: functional; method in brief: as §1
Klebsiella pneumoniae [35] = assay: Antimicrobial activity against CTX-M-2 producing Klebsiella pneumoniae with PFGE pulsotype B by Etest in presence of clavulanic acid; format: functional; method in brief: as §1
Klebsiella pneumoniae [36] = assay: Antimicrobial activity against CTX-M-59 producing Klebsiella pneumoniae with PFGE pulsotype C by Etest in presence of clavulanic acid; format: functional; method in brief: as §1
Klebsiella pneumoniae [37] = assay: Antimicrobial activity against SHV-5 producing Klebsiella pneumoniae with PFGE pulsotype D by Etest in presence of clavulanic acid; format: functional
Klebsiella pneumoniae [38] = assay: Antimicrobial activity against CTX-M-59 producing Klebsiella pneumoniae with PFGE pulsotype E by Etest in presence of clavulanic acid; format: functional
Method in brief: (§4)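 MICs were determined by Etest strips following the manufacturer's instructions, using cefotaxime and ceftazidime each combined with clavulanic acid. The test strains were clinical NICU outbreak isolates confirmed as ESBL producers by disk diffusion. Pulsotypes were assigned by XbaI PFGE using Tenover relatedness criteria. Cultures were routinely grown in LB broth at 37°C.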

Klebsiella pneumoniae [39] = assay: Antimicrobial activity against CTX-M-2 producing Klebsiella pneumoniae with PFGE pulsotype F by Etest in presence of clavulanic acid; format: functional; method in brief: as §1
Klebsiella pneumoniae [40] = assay: Antimicrobial activity against CTX-M-59 producing Klebsiella pneumoniae with PFGE pulsotype G by Etest in presence of clavulanic acid; format: functional; method in brief: as §4
Klebsiella pneumoniae [41] = assay: Antimicrobial activity against CTX-M-2 producing Klebsiella pneumoniae with PFGE pulsotype H by Etest in presence of clavulanic acid; format: functional
Method in brief: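 Etest strips used per manufacturer's instructions to read MICs of cefotaxime and ceftazidime, each with clavulanic acid, on clinical NICU K. pneumoniae outbreak isolates. Isolates were typed by XbaI PFGE using Tenover criteria and routinely grown in LB broth at 37°C.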

Klebsiella pneumoniae [42] = assay: Antimicrobial activity against CTX-M-2 producing Klebsiella pneumoniae with PFGE pulsotype I by Etest in presence of clavulanic acid; format: functional; method in brief: as §1
Klebsiella pneumoniae [43] = assay: Antimicrobial activity against CTX-M-2 producing Klebsiella pneumoniae with PFGE pulsotype J by Etest in presence of clavulanic acid; format: functional; method in brief: as §1
Escherichia coli [44] = assay: Antimicrobial activity against CTX-M-2 and TEM-1 producing Escherichia coli transconjugants/transformants with PFGE pulsotype A by Etest in presence of clavulanic acid

Question: What does the source list for `O=C(O)c1cn(C2CC2)c2cc(N3CCNCC3)c(F)cc2c1=O` [CIPROFLOXACIN]?
Answer: MIC (Klebsiella pneumoniae [1]): 0.023 µg/mL (≈ 0.0694 µM); MIC (Klebsiella pneumoniae [2]): 0.032 µg/mL (≈ 0.0966 µM); MIC (Klebsiella pneumoniae [3]): 0.032 µg/mL (≈ 0.0966 µM); MIC (Klebsiella pneumoniae [4]): 0.023 µg/mL (≈ 0.0694 µM); MIC (Klebsiella pneumoniae [5]): 0.032 µg/mL (≈ 0.0966 µM); MIC (Klebsiella pneumoniae [6]): 0.125 µg/mL (≈ 0.377 µM); MIC (Klebsiella pneumoniae [7]): 0.023 µg/mL (≈ 0.0694 µM); MIC (Klebsiella pneumoniae [8]): 0.032 µg/mL (≈ 0.0966 µM); MIC (Klebsiella pneumoniae [9]): 0.023 µg/mL (≈ 0.0694 µM)

Question: What does the source list for `CC(C)(O/N=C(\C(=O)N[C@@H]1C(=O)N2C(C(=O)[O-])=C(C[n+]3ccccc3)CS[C@H]12)c1csc(N)n1)C(=O)O` [CEFTAZIDIME]?
Answer: MIC (Klebsiella pneumoniae [1]): 6 µg/mL (≈ 11 µM); MIC (Klebsiella pneumoniae [2]): 24 µg/mL (≈ 43.9 µM); MIC (Klebsiella pneumoniae [3]): 4 µg/mL (≈ 7.32 µM); MIC (Klebsiella pneumoniae [4]): 256 µg/mL (≈ 468 µM); MIC (Klebsiella pneumoniae [5]): 8 µg/mL (≈ 14.6 µM); MIC (Klebsiella pneumoniae [10]): 8 µg/mL (≈ 14.6 µM); MIC (Klebsiella pneumoniae [6]): 12 µg/mL (≈ 22 µM); MIC (Klebsiella pneumoniae [7]): 256 µg/mL (≈ 468 µM); MIC (Klebsiella pneumoniae [8]): 4 µg/mL (≈ 7.32 µM); MIC (Klebsiella pneumoniae [9]): 6 µg/mL (≈ 11 µM); MIC (Escherichia coli [11]): 8 µg/mL (≈ 14.6 µM); MIC (Escherichia coli [12]): 0.38 µg/mL; MIC (Escherichia coli [13]): 8 µg/mL (≈ 14.6 µM); MIC (Escherichia coli [14]): 0.38 µg/mL; MIC (Klebsiella pneumoniae [15]): 8 µg/mL (≈ 14.6 µM); MIC (Klebsiella pneumoniae [16]): 12 µg/mL (≈ 22 µM); MIC (Klebsiella pneumoniae [17]): 8 µg/mL (≈ 14.6 µM); MIC (Klebsiella pneumoniae [18]): > 256 µg/mL; MIC (Klebsiella pneumoniae [19]): 4 µg/mL (≈ 7.32 µM); MIC (Klebsiella pneumoniae [20]): 16 µg/mL (≈ 29.3 µM); MIC (Klebsiella pneumoniae [21]): 8 µg/mL (≈ 14.6 µM); MIC (Klebsiella pneumoniae [22]): 8 µg/mL (≈ 14.6 µM); MIC (Klebsiella pneumoniae [23]): 6 µg/mL (≈ 11 µM); MIC (Klebsiella pneumoniae [24]): 12 µg/mL (≈ 22 µM); MIC (Klebsiella pneumoniae [25]): 0.19 µg/mL; MIC (Klebsiella pneumoniae [26]): 0.25 µg/mL; MIC (Klebsiella pneumoniae [27]): 0.19 µg/mL; MIC (Klebsiella pneumoniae [28]): 0.19 µg/mL; MIC (Klebsiella pneumoniae [29]): 0.38 µg/mL; MIC (Klebsiella pneumoniae [30]): 0.38 µg/mL; MIC (Klebsiella pneumoniae [31]): 0.25 µg/mL; MIC (Klebsiella pneumoniae [32]): 0.19 µg/mL; MIC (Klebsiella pneumoniae [33]): 0.38 µg/mL; MIC (Klebsiella pneumoniae [34]): 0.5 µg/mL; MIC (Klebsiella pneumoniae [35]): 0.75 µg/mL; MIC (Klebsiella pneumoniae [36]): 0.38 µg/mL; MIC (Klebsiella pneumoniae [37]): 0.25 µg/mL; MIC (Klebsiella pneumoniae [38]): 0.75 µg/mL; MIC (Klebsiella pneumoniae [39]): 1.5 µg/mL; MIC (Klebsiella pneumoniae [40]): 1 µg/mL; MIC (Klebsiella pneumoniae [41]): > 4 µg/mL; MIC (Klebsiella pneumoniae [42]): 0.5 µg/mL; MIC (Klebsiella pneumoniae [43]): 0.75 µg/mL; MIC (Escherichia coli [44]): 0.19 µg/mL
